Results taken from ChEMBL document CHEMBL2203280, “Bicyclic peptidomimetics targeting secreted aspartic protease 2 (SAP2) from Candida albicans reveal a constrained inhibitory chemotype” (Bioorg Med Chem, 2012).

How the values were obtained:
[1] = target: T1, Secreted aspartic protease 2 (Candida albicans, UniProt P0CS83); assay: Inhibition of candida albicans SAP2 using 0.05% BSA as substrate by spectrophotometric analysis
Procedure, shortened: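 SAP2 incubated with inhibitor in 0.05% (w/v) BSA substrate, 50 mM sodium citrate pH 3.2, for 30 min at 37 °C. Stopped with 10% (w/v) TCA, held on ice 30 min, centrifuged 3000 g 10 min. Supernatant A280 read against 0.05% BSA in citrate blank. ΔOD per min taken at six inhibitor concentrations, including 5, 1 and 0.1 nM. Pepstatin A run at matching concentrations.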

[2] = target: T1, Secreted aspartic protease 2; assay: Inhibition of candida albicans SAP2
Procedure, shortened: (§1)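 SAP2 protease (1 µg/mL solution) incubated with inhibitor in 0.05% (w/v) BSA, 50 mM sodium citrate pH 3.2, 30 min at 37 °C. Reaction stopped with 10% TCA, kept on ice 30 min, then centrifuged. Supernatant A280 read against a BSA-in-citrate blank. ΔOD per minute measured at inhibitor levels of 5, 1 and 0.1 µM and 5, 1 and 0.1 nM. Pepstatin A run as reference at the same concentrations.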

[3] = target: Secreted aspartic protease 2 (Candida albicans) (UniProt P0CS83); assay: Ratio of pepstatin A IC50 to compound IC50 for candida albicans SAP2 by spectrophotometric analysis; procedure, shortened: as §1
Sequence of Secreted aspartic protease 2 (Candida albicans) (P0CS83 57-398 limits assumed): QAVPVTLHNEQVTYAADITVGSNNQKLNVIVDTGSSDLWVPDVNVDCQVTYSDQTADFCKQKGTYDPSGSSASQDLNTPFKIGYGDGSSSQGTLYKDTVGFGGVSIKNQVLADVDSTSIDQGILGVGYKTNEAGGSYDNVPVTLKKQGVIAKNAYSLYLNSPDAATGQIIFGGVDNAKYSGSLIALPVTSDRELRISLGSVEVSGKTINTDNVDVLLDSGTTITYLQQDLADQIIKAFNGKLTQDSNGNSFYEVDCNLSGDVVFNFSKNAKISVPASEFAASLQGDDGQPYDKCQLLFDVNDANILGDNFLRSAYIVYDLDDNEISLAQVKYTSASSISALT

T1 sequence (P0CS83 whole entry): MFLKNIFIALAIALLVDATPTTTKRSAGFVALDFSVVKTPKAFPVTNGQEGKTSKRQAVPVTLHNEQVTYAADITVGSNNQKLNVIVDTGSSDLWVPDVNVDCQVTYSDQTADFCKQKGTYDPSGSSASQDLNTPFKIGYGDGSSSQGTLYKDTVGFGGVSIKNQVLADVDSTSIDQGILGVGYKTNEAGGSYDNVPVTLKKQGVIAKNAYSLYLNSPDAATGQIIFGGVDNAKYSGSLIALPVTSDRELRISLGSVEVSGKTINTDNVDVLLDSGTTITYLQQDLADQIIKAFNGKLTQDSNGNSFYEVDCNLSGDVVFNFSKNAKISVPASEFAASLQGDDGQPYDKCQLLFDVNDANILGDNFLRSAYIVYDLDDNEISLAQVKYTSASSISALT

Ki [2]	Structure (SMILES)	IC50 [1]	Ratio IC50 [3]
	COC(=O)[C@@H](CC(C)C)N1C[C@@H]2O[C@@H](C(=O)N3CCCCC3)[C@@H](O2)C1=O	890 nM	
	CC(C)C[C@@H](CO)NC(=O)C1O[C@H]2CN(Cc3ccccc3)C(=O)[C@@H]1O2 (stereo partly drawn)	550 nM	
	CC(C)C[C@H](CO)NC(=O)C1O[C@H]2CN(Cc3ccccc3)C(=O)[C@@H]1O2 (stereo partly drawn)	> 10000 nM	
	CC(C)CC(=O)N[C@H](C(=O)N[C@H](C(=O)N[C@@H](CC(C)C)[C@@H](O)CC(=O)N[C@@H](C)C(=O)N[C@@H](CC(C)C)[C@@H](O)CC(=O)O)C(C)C)C(C)C [PEPSTATIN]	90 nM	
	O=C([C@H]1O[C@@H]2CN(Cc3ccccc3)C(=O)[C@H]1O2)N1CCCCC1	980 nM	
12 nM	CCCCNC(=O)[C@H](C[C@H](O)[C@H](CC1CCCCC1)NC(=O)[C@H](CCCC)N1CCN(C(=O)N2CCN(C)CC2)[C@H](Cc2ccccc2)C1=O)C(C)C		
	CC(C)C[C@@H](CO)NC(=O)C1O[C@@H]2CN(Cc3ccccc3)C(=O)[C@H]1O2 (stereo partly drawn)	1100 nM	
	COC(=O)[C@H](CC(C)C)N1C[C@H]2O[C@H](C(=O)N3CCCCC3)[C@H](O2)C1=O	> 10000 nM	
	COC(=O)[C@H](CC(C)C)N1C[C@@H]2O[C@@H](C(=O)N3CCCCC3)[C@@H](O2)C1=O	900 nM	
	COC(=O)[C@@H](CC(C)C)N1C[C@H]2O[C@H](C(=O)N3CCCCC3)[C@H](O2)C1=O	740 nM	
	O=C([C@@H]1O[C@H]2CN(Cc3ccccc3)C(=O)[C@@H]1O2)N1CCCCC1	30 nM	3
	CC(C)C[C@H](CO)NC(=O)C1O[C@@H]2CN(Cc3ccccc3)C(=O)[C@H]1O2 (stereo partly drawn)	> 10000 nM	
